Values after ≈ are worked out from the molar mass of the structure shown.
Columns and labels:
Assay type in all cases: functional
[1] = test system: Trichophyton mentagrophytes; test: Antifungal activity against Trichophyton mentagrophytes PMC 6503 after 72 hrs by CLSI broth microdilution method; settings: PMC 6503, 72 h
Summary of the method: (§1)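 Dermatophytes tested by CLSI broth microdilution for filamentous fungi (M38-A2). Serial two-fold dilutions of DMSO-dissolved compound in RPMI 1640, final 0.125–64. Inoculum was 0.4–5 × 10^4 CFU mL−1, incubated at 35 °C and read at 72 h. MIC80 is the lowest concentration giving ≥80% growth inhibition versus growth control. Median of five replicates, plus geometric mean.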

[2] = test system: Candida albicans; test: Ratio of fluconazole MIC to compound MIC for Candida albicans PMC 1042R after 48 hrs by CLSI broth microdilution method
[3] = test system: Cryptococcus neoformans; test: Antifungal activity against Cryptococcus neoformans PMC 2115 after 72 hrs by CLSI broth microdilution method; settings: PMC 2115, 72 h
Summary of the method: (§2)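 Cryptococcus neoformans tested by CLSI broth microdilution in RPMI 1640, with serial two-fold dilutions from DMSO stocks at 100× the top concentration, final 0.125–64. Inoculum was 1.0–1.5 × 10^3 cells mL−1 at 35 °C, with growth read at 72 h. MIC is the lowest concentration with ≥50% growth inhibition versus control. Median of five replicates, plus geometric mean.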

[4] = test system: Candida albicans; test: Antifungal activity against Candida albicans ATCC 10231 after 48 hrs by CLSI broth microdilution method; settings: ATCC 10231, 48 h
Summary of the method: (§3)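 Yeast CLSI broth microdilution (M27-A3). Compounds dissolved in DMSO at 100× the top test concentration, then diluted as serial two-fold dilutions in RPMI 1640 to final 0.125–64. Inoculum was 1.0–1.5 × 10^3 cells mL−1, incubated at 35 °C and read for growth at 48 h. MIC is the lowest concentration giving ≥50% growth inhibition versus growth control. Reported as the median of five replicates and as the geometric mean.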

[5] = test system: Nakaseomyces glabratus; test: Antifungal activity against Candida glabrata PMC 0851R after 48 hrs by CLSI broth microdilution method; summary of the method: as §3
[6] = test system: Nannizzia gypsea; test: Antifungal activity against Microsporum gypseum PMC 7303 after 72 hrs by CLSI broth microdilution method; settings: PMC 7303, 72 h; summary of the method: as §1
[7] = test system: Cryptococcus neoformans; test: Antifungal activity against Cryptococcus neoformans PMC 2103 after 72 hrs by CLSI broth microdilution method; settings: PMC 2103, 72 h; summary of the method: as §2
[8] = test system: Candida albicans; test: Antifungal activity against Candida albicans ATCC 20891 after 48 hrs by CLSI broth microdilution method; settings: ATCC 20891, 48 h; summary of the method: as §3
[9] = test system: Trichophyton mentagrophytes; test: Antifungal activity against Trichophyton mentagrophytes PMC 6552 after 72 hrs by CLSI broth microdilution method; settings: PMC 6552, 72 h; summary of the method: as §1
[10] = test system: Cryptococcus neoformans; test: Antifungal activity against Cryptococcus neoformans PMC 2123 after 72 hrs by CLSI broth microdilution method; settings: PMC 2123, 72 h; summary of the method: as §2
[11] = test system: Pichia kudriavzevii; test: Antifungal activity against Candida krusei PMC 0613 after 48 hrs by CLSI broth microdilution method; settings: PMC 0613, 48 h; summary of the method: as §3
[12] = test system: Candida albicans; test: Antifungal activity against Candida albicans PMC 1011 after 48 hrs by CLSI broth microdilution method; settings: PMC 1011, 48 h; summary of the method: as §3
[13] = test system: Candida parapsilosis; test: Antifungal activity against Candida parapsilosis DSM 11224 after 48 hrs by CLSI broth microdilution method; settings: Lodderomyces parapsilosis, DSM 11224, 48 h; summary of the method: as §3
[14] = test system: Cryptococcus neoformans; test: Antifungal activity against Cryptococcus neoformans PMC 2111 after 72 hrs by CLSI broth microdilution method; settings: PMC 2111, 72 h; summary of the method: as §2
[15] = test system: Trichophyton mentagrophytes; test: Antifungal activity against Trichophyton mentagrophytes PMC 6509 after 72 hrs by CLSI broth microdilution method; settings: PMC 6509, 72 h; summary of the method: as §1
[16] = test system: Nakaseomyces glabratus; test: Ratio of fluconazole MIC to compound MIC for Candida glabrata PMC 0852R after 48 hrs by CLSI broth microdilution method
[17] = test system: Candida albicans; test: Ratio of fluconazole MIC to compound MIC for Candida albicans PMC 1040R after 48 hrs by CLSI broth microdilution method
[18] = test system: Trichophyton mentagrophytes; test: Antifungal activity against Trichophyton mentagrophytes PMC 6515 after 72 hrs by CLSI broth microdilution method; settings: PMC 6515, 72 h; summary of the method: as §1
[19] = test system: Nakaseomyces glabratus; test: Antifungal activity against Candida glabrata PMC 0850R after 48 hrs by CLSI broth microdilution method; summary of the method: as §3
[20] = test system: Candida albicans; test: Antifungal activity against Candida albicans ATCC 10261 after 48 hrs by CLSI broth microdilution method; settings: ATCC 10261, 48 h; summary of the method: as §3
[21] = test system: Cryptococcus neoformans; test: Antifungal activity against Cryptococcus neoformans DSM 11959 after 72 hrs by CLSI broth microdilution method; settings: DSM 11959, 72 h; summary of the method: as §2
[22] = test system: Nakaseomyces glabratus; test: Ratio of fluconazole MIC to compound MIC for Candida glabrata PMC 0853R after 48 hrs by CLSI broth microdilution method
[23] = test system: Candida tropicalis; test: Antifungal activity against Candida tropicalis DSM 11953 after 48 hrs by CLSI broth microdilution method; settings: DSM 11953, 48 h; summary of the method: as §3
[24] = test system: Nakaseomyces glabratus; test: Antifungal activity against Candida glabrata PMC 0807 after 48 hrs by CLSI broth microdilution method; settings: PMC 0807, 48 h; summary of the method: as §3
[25] = test system: Nakaseomyces glabratus; test: Antifungal activity against Candida glabrata PMC 0852R after 48 hrs by CLSI broth microdilution method; summary of the method: as §3
[26] = test system: Cryptococcus neoformans; test: Antifungal activity against Cryptococcus neoformans PMC 2102 after 72 hrs by CLSI broth microdilution method; settings: PMC 2102, 72 h; summary of the method: as §2
[27] = test system: Candida albicans; test: Ratio of fluconazole MIC to compound MIC for Candida albicans PMC 1041R after 48 hrs by CLSI broth microdilution method
[28] = test system: Nakaseomyces glabratus; test: Ratio of fluconazole MIC to compound MIC for Candida glabrata PMC 0850R after 48 hrs by CLSI broth microdilution method
[29] = test system: Candida tropicalis; test: Antifungal activity against Candida tropicalis PMC 0910 after 48 hrs by CLSI broth microdilution method; settings: PMC 0910, 48 h; summary of the method: as §3
[30] = test system: Pichia kudriavzevii; test: Antifungal activity against Candida krusei DSM 6128 after 48 hrs by CLSI broth microdilution method; settings: DSM 6128, 48 h; summary of the method: as §3
[31] = test system: Candida albicans; test: Antifungal activity against Candida albicans ATCC 76615 after 48 hrs by CLSI broth microdilution method; settings: ATCC 76615, 48 h; summary of the method: as §3
[32] = test system: Nakaseomyces glabratus; test: Antifungal activity against Candida glabrata PMC 0805 after 48 hrs by CLSI broth microdilution method; settings: PMC 0805, 48 h; summary of the method: as §3
[33] = test system: Nannizzia gypsea; test: Antifungal activity against Microsporum gypseum PMC 7331 after 72 hrs by CLSI broth microdilution method; settings: PMC 7331, 72 h; summary of the method: as §1
[34] = test system: Trichophyton mentagrophytes; test: Antifungal activity against Trichophyton mentagrophytes PMC 6531 after 72 hrs by CLSI broth microdilution method; settings: PMC 6531, 72 h; summary of the method: as §1
[35] = test system: Nakaseomyces glabratus; test: Ratio of fluconazole MIC to compound MIC for Candida glabrata PMC 0851R after 48 hrs by CLSI broth microdilution method
[36] = test system: Candida albicans; test: Antifungal activity against Candida albicans PMC 1040R after 48 hrs by CLSI broth microdilution method; summary of the method: as §3
[37] = test system: Candida albicans; test: Antifungal activity against Candida albicans ATCC 90028 after 48 hrs by CLSI broth microdilution method; settings: ATCC 90028, 48 h; summary of the method: as §3
[38] = test system: Candida albicans; test: Antifungal activity against Candida albicans PMC 1042R after 48 hrs by CLSI broth microdilution method; summary of the method: as §3
[39] = test system: Candida parapsilosis; test: Antifungal activity against Candida parapsilosis ATCC 22019 after 48 hrs by CLSI broth microdilution method; settings: Lodderomyces parapsilosis, ATCC 22019, 48 h; summary of the method: as §3
[40] = test system: Nakaseomyces glabratus; test: Antifungal activity against Candida glabrata PMC 0853R after 48 hrs by CLSI broth microdilution method; summary of the method: as §3
[41] = test system: Candida albicans; test: Antifungal activity against Candida albicans ATCC 24433 after 48 hrs by CLSI broth microdilution method; settings: ATCC 24433, 48 h; summary of the method: as §3
[42] = test system: Candida albicans; test: Antifungal activity against Candida albicans ATCC 3153 after 48 hrs by CLSI broth microdilution method; settings: ATCC 3153, 48 h; summary of the method: as §3
[43] = test system: Cryptococcus neoformans; test: Antifungal activity against Cryptococcus neoformans PMC 2136 after 72 hrs by CLSI broth microdilution method; settings: PMC 2136, 72 h; summary of the method: as §2
[44] = test system: Nannizzia gypsea; test: Antifungal activity against Microsporum gypseum DSM 3824 after 72 hrs by CLSI broth microdilution method; settings: DSM 3824, 72 h; summary of the method: as §1
[45] = test system: Candida albicans; test: Antifungal activity against Candida albicans PMC 1041R after 48 hrs by CLSI broth microdilution method; summary of the method: as §3
[46] = test system: Trichophyton mentagrophytes; test: Antifungal activity against Trichophyton mentagrophytes DSM 4870 after 72 hrs by CLSI broth microdilution method; settings: DSM 4870, 72 h; summary of the method: as §1
[47] = test system: Cryptococcus neoformans; test: Antifungal activity against Cryptococcus neoformans PMC 2107 after 72 hrs by CLSI broth microdilution method; settings: PMC 2107, 72 h; summary of the method: as §2

Compound `O=C(Nc1ccc(N2CCN(c3ccc(Cl)cc3)CC2)cc1)O[C@@H](Cn1ccnc1)c1ccc(F)cc1` has an MIC80 [1] of 4 µg/mL (≈ 7.69 µM), a Ratio [2] of 15 and an MIC50 [3] of 0.25 µg/mL (≈ 0.481 µM). The MIC50 [4] was 0.25 µg/mL (≈ 0.481 µM), the MIC50 [5] was 64 µg/mL (≈ 123 µM) and the MIC80 [6] was 2 µg/mL (≈ 3.85 µM). For the same compound, the MIC50 [7] was 0.06 µg/mL (≈ 0.115 µM), the MIC50 [8] was 0.0625 µg/mL (≈ 0.12 µM) and the MIC80 [9] was 2 µg/mL (≈ 3.85 µM). It also gave an MIC50 [10] of 0.25 µg/mL (≈ 0.481 µM), an MIC50 [11] of 0.0625 µg/mL (≈ 0.12 µM) and an MIC50 [12] of 0.0625 µg/mL (≈ 0.12 µM). It also gave an MIC50 [13] of 0.0625 µg/mL (≈ 0.12 µM), an MIC50 [14] of 0.5 µg/mL (≈ 0.962 µM) and an MIC80 [15] of 4 µg/mL (≈ 7.69 µM). For the same compound, the Ratio [16] was 15, the Ratio [17] was 15 and the MIC80 [18] was 4 µg/mL (≈ 7.69 µM). It also gave an MIC50 [19] of 0.25 µg/mL (≈ 0.481 µM), an MIC50 [20] of 0.125 µg/mL (≈ 0.24 µM) and an MIC50 [21] of 0.125 µg/mL (≈ 0.24 µM). For the same compound, the Ratio [22] was 15, the MIC50 [23] was 0.25 µg/mL (≈ 0.481 µM) and the MIC50 [24] was 0.25 µg/mL (≈ 0.481 µM). It also gave an MIC50 [25] of 2 µg/mL (≈ 3.85 µM), an MIC50 [26] of 0.25 µg/mL (≈ 0.481 µM) and a Ratio [27] of 15. The Ratio [28] was 15, the MIC50 [29] was 2 µg/mL (≈ 3.85 µM) and the MIC50 [30] was 0.5 µg/mL (≈ 0.962 µM). The MIC50 [31] was 0.5 µg/mL (≈ 0.962 µM), the MIC50 [32] was 0.0625 µg/mL (≈ 0.12 µM) and the MIC80 [33] was 4 µg/mL (≈ 7.69 µM). The MIC80 [34] was 4 µg/mL (≈ 7.69 µM), the Ratio [35] was 15 and the MIC50 [36] was 64 µg/mL (≈ 123 µM). For the same compound, the MIC50 [37] was 0.125 µg/mL (≈ 0.24 µM), the MIC50 [38] was 1 µg/mL (≈ 1.92 µM) and the MIC50 [39] was 0.125 µg/mL (≈ 0.24 µM). For the same compound, the MIC50 [40] was 2 µg/mL (≈ 3.85 µM), the MIC50 [41] was 0.5 µg/mL (≈ 0.962 µM) and the MIC50 [42] was 0.5 µg/mL (≈ 0.962 µM). The MIC50 [43] was 0.0625 µg/mL (≈ 0.12 µM), the MIC80 [44] was 2 µg/mL (≈ 3.85 µM) and the MIC50 [45] was 0.5 µg/mL (≈ 0.962 µM). It also gave an MIC80 [46] of 4 µg/mL (≈ 7.69 µM) and an MIC50 [47] of 0.25 µg/mL (≈ 0.481 µM).
